Results published in ChEMBL document CHEMBL1141859, “Synthesis and antimicrobial activity of 5-hydroxymethyl- 8-methyl-2-(N-arylimino)-pyrano[2,3-c]pyridine-3-(N-aryl)-carboxamides” (2005).
In brackets after ≈: the same amount, converted by molar mass.

Key:
Assay type in all cases: functional
[1] = system: Staphylococcus aureus; test: Antibacterial activity against Staphylococcus aureus
Procedure, shortened: (§1)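 Twofold serial broth dilution in tubes, triplicate. Ten tubes of seeded broth (2 mL each); compound added as a 1 mg/mL DMF solution to the first tube, then serially transferred. Bacteria inoculated at 2×10^5 cfu/mL and incubated at 37 °C for 18–24 h. MIC (µg/mL) read visually. DMF solvent, positive growth and standard drug controls run alongside.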

[2] = system: Escherichia coli; test: Antibacterial activity against Escherichia coli; procedure, shortened: as §1
[3] = system: Pseudomonas aeruginosa; test: Antibacterial activity against Pseudomonas aeruginosa; procedure, shortened: as §1
[4] = system: Proteus vulgaris; test: Antibacterial activity against Proteus vulgaris; procedure, shortened: as §1
[5] = system: Candida albicans; test: Antifungal activity against Candida albicans
Procedure, shortened: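 For Candida albicans: broth double-dilution in tubes, run in triplicate. Compound added as a 1 mg/mL DMF solution to the first of ten seeded-broth tubes (2 mL), then serially diluted by transfer. Fungal inoculum 5×10^5 cfu/mL; incubation at 30 °C for 48 h. MIC (µg/mL) by visual reading. Controls were DMF solvent, positive growth and standard drug.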

Cc1cccc(NC(=O)c2cc3c(CO)cnc(C)c3o/c2=N\c2cccc(Cl)c2)c1
MIC [1]: 100 µg/mL (≈ 230 µM)
MIC [2]: 50 µg/mL (≈ 115 µM)
MIC [3]: 50 µg/mL (≈ 115 µM)
MIC [4]: 100 µg/mL (≈ 230 µM)
MIC [5]: 50 µg/mL (≈ 115 µM)

Cc1ncc(CO)c2cc(C(=O)Nc3ccccc3)/c(=N/c3ccccc3)oc12
MIC [1]: 50 µg/mL (≈ 130 µM)
MIC [2]: 25 µg/mL (≈ 64.9 µM)
MIC [3]: 50 µg/mL (≈ 130 µM)
MIC [4]: 50 µg/mL (≈ 130 µM)
MIC [5]: 50 µg/mL (≈ 130 µM)

COc1ccc(/N=c2\oc3c(C)ncc(CO)c3cc2C(=O)Nc2cccc(C)c2)c(OC)c1
MIC [1]: 50 µg/mL (≈ 109 µM)
MIC [2]: 50 µg/mL (≈ 109 µM)
MIC [3]: 25 µg/mL (≈ 54.4 µM)
MIC [4]: 50 µg/mL (≈ 109 µM)
MIC [5]: 50 µg/mL (≈ 109 µM)

OC(Cn1cncn1)(Cn1cncn1)c1ccc(F)cc1F [FLUCONAZOLE]
MIC [5]: 50 µg/mL (≈ 163 µM)

COc1cccc(/N=c2\oc3c(C)ncc(CO)c3cc2C(=O)Nc2ccc(C)cc2)c1
MIC [1]: 50 µg/mL (≈ 116 µM)
MIC [2]: 25 µg/mL (≈ 58.2 µM)
MIC [3]: 50 µg/mL (≈ 116 µM)
MIC [4]: 100 µg/mL (≈ 233 µM)
MIC [5]: 50 µg/mL (≈ 116 µM)

Cc1ncc(CO)c2cc(C(=O)Nc3ccccc3F)/c(=N/c3ccc(C(F)(F)F)cc3)oc12
MIC [1]: 50 µg/mL (≈ 106 µM)
MIC [2]: 50 µg/mL (≈ 106 µM)
MIC [3]: 50 µg/mL (≈ 106 µM)
MIC [4]: 100 µg/mL (≈ 212 µM)
MIC [5]: 25 µg/mL (≈ 53 µM)

CCOC(=O)c1ccc(/N=c2\oc3c(C)ncc(CO)c3cc2C(=O)Nc2ccccc2)cc1
MIC [1]: 50 µg/mL (≈ 109 µM)
MIC [2]: 50 µg/mL (≈ 109 µM)
MIC [3]: 50 µg/mL (≈ 109 µM)
MIC [4]: 50 µg/mL (≈ 109 µM)
MIC [5]: 50 µg/mL (≈ 109 µM)

COc1cc(/N=c2\oc3c(C)ncc(CO)c3cc2C(=O)Nc2ccccc2)cc(OC)c1
MIC [1]: 50 µg/mL (≈ 112 µM)
MIC [2]: 50 µg/mL (≈ 112 µM)
MIC [3]: 25 µg/mL (≈ 56.1 µM)
MIC [4]: 50 µg/mL (≈ 112 µM)
MIC [5]: 100 µg/mL (≈ 224 µM)

CCc1cccc(/N=c2\oc3c(C)ncc(CO)c3cc2C(=O)Nc2ccccc2)c1
MIC [1]: 100 µg/mL (≈ 242 µM)
MIC [2]: 100 µg/mL (≈ 242 µM)
MIC [3]: 100 µg/mL (≈ 242 µM)
MIC [4]: 100 µg/mL (≈ 242 µM)
MIC [5]: 100 µg/mL (≈ 242 µM)

COc1ccc(NC(=O)c2cc3c(CO)cnc(C)c3o/c2=N\c2ccc(Cl)c(Cl)c2)c(OC)c1
MIC [1]: 50 µg/mL (≈ 97.2 µM)
MIC [2]: 50 µg/mL (≈ 97.2 µM)
MIC [3]: 50 µg/mL (≈ 97.2 µM)
MIC [4]: 50 µg/mL (≈ 97.2 µM)
MIC [5]: 50 µg/mL (≈ 97.2 µM)

COc1ccc(NC(=O)c2cc3c(CO)cnc(C)c3o/c2=N\c2ccc(Cl)c(Cl)c2)cc1
MIC [1]: 12.5 µg/mL (≈ 25.8 µM)
MIC [2]: 25 µg/mL (≈ 51.6 µM)
MIC [3]: 25 µg/mL (≈ 51.6 µM)
MIC [4]: 25 µg/mL (≈ 51.6 µM)
MIC [5]: 12.5 µg/mL (≈ 25.8 µM)

Cc1cccc(/N=c2\oc3c(C)ncc(CO)c3cc2C(=O)Nc2ccccc2C)c1
MIC [1]: 100 µg/mL (≈ 242 µM)
MIC [2]: 50 µg/mL (≈ 121 µM)
MIC [3]: 50 µg/mL (≈ 121 µM)
MIC [4]: 25 µg/mL (≈ 60.5 µM)
MIC [5]: 12.5 µg/mL (≈ 30.2 µM)

Cc1ccc(NC(=O)c2cc3c(CO)cnc(C)c3o/c2=N\c2cccc(Cl)c2)cc1
MIC [1]: 50 µg/mL (≈ 115 µM)
MIC [2]: 50 µg/mL (≈ 115 µM)
MIC [3]: 50 µg/mL (≈ 115 µM)
MIC [4]: 50 µg/mL (≈ 115 µM)
MIC [5]: 25 µg/mL (≈ 57.6 µM)

COc1ccccc1/N=c1\oc2c(C)ncc(CO)c2cc1C(=O)Nc1ccc(C)cc1
MIC [1]: 100 µg/mL (≈ 233 µM)
MIC [2]: 50 µg/mL (≈ 116 µM)
MIC [3]: 50 µg/mL (≈ 116 µM)
MIC [4]: 100 µg/mL (≈ 233 µM)
MIC [5]: 25 µg/mL (≈ 58.2 µM)

Cc1ccc(NC(=O)c2cc3c(CO)cnc(C)c3o/c2=N\c2ccccc2I)cc1
MIC [1]: 25 µg/mL (≈ 47.6 µM)
MIC [2]: 50 µg/mL (≈ 95.2 µM)
MIC [3]: 50 µg/mL (≈ 95.2 µM)
MIC [4]: 100 µg/mL (≈ 190 µM)
MIC [5]: 50 µg/mL (≈ 95.2 µM)

CCc1ccc(/N=c2\oc3c(C)ncc(CO)c3cc2C(=O)Nc2ccccc2)cc1
MIC [1]: 50 µg/mL (≈ 121 µM)
MIC [2]: 50 µg/mL (≈ 121 µM)
MIC [3]: 50 µg/mL (≈ 121 µM)
MIC [4]: 50 µg/mL (≈ 121 µM)
MIC [5]: 50 µg/mL (≈ 121 µM)

Cc1ccc2nc(-c3ccc(/N=c4\oc5c(C)ncc(CO)c5cc4C(=O)Nc4ccccc4)cc3)sc2c1
MIC [1]: 100 µg/mL (≈ 188 µM)
MIC [2]: 25 µg/mL (≈ 46.9 µM)
MIC [3]: 100 µg/mL (≈ 188 µM)
MIC [4]: 50 µg/mL (≈ 93.9 µM)
MIC [5]: 50 µg/mL (≈ 93.9 µM)

CCc1ccccc1/N=c1\oc2c(C)ncc(CO)c2cc1C(=O)Nc1ccc(C)cc1
MIC [1]: 50 µg/mL (≈ 117 µM)
MIC [2]: 50 µg/mL (≈ 117 µM)
MIC [3]: 50 µg/mL (≈ 117 µM)
MIC [4]: 50 µg/mL (≈ 117 µM)
MIC [5]: 50 µg/mL (≈ 117 µM)
